Laboratory results published in publication PMC5415879 (Molecular Pharmaceutics, 2017).
Where no end group is shown, it is not given here.

Assays:
Format in all cases: physicochemical
[1] = Particle morphology and size by transmission electron microscopy; conditions: 0.1 mg/mL in HEPES 10 mM, negative staining with 2% uranyl acetate
Method in brief: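 Applies to peptide–pNIPAm self-assembled particles. Samples at 0.1 mg/mL in 10 mM HEPES are applied to prewarmed carbon-coated copper grids for 2 min, and excess liquid is blotted off with filter paper. Grids are negatively stained with 2% uranyl acetate for 45 s and dried 10 min at room temperature. Morphology and size are then read from TEM images.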

[2] = Critical aggregation concentration, Nile red assay; conditions: Nile red fluorescence (Ex550/Em635), PBS pH 7.4, 0.1 to 500 μg/mL, overnight incubation at room temperature; intersection of two linear fits
[3] = Particle morphology by atomic force microscopy; conditions: nanostructures immobilized on poly-L-lysine coated mica, room temperature

Row | Substance | particle size by TEM [1] | critical aggregation concentration (CAC) [2] | particle diameter by AFM [3] [nm]
1 | HPV16 E7_43–57-poly(NIPAm) [HPV-pNIPAm] | 20–80 nm |  | 
2 | HPV16 E7_43–57-poly(DMAm) [HPV-pDMAm] | no particles |  | 
3 | Ac-AAVVLLLWGQAEPDRAHYNIVTF [HPV-SA] |  | ca. 15 μM | ~100
4 | OVA250–264-poly(NIPAm) [OVA-pNIPAm] | 20–80 nm |  | 
